ChEMBL document CHEMBL1156963, “Regioselective one-pot synthesis and anti-proliferative and apoptotic effects of some novel tetrazolo[1,5-a]pyrimidine derivatives” (Bioorg Med Chem, 2010)
Active and inactive are the calls of the source. No cut-off for these calls is given here.

How the values were obtained:
[1] = system: HepG2; assay: Cytotoxicity against human HepG2 cells after 48 hrs by sulforhodamine B assay; assay type: functional, cell-based
Summary of the method: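 HepG2 monolayers were treated with graded concentrations (0–100 range) for 48 h at 37 °C. Cells were then fixed and stained with sulforhodamine B, excess dye was removed with acetic acid, and bound dye was dissolved in Tris-EDTA for colorimetric reading. Survival fraction was plotted against concentration.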

[2] = system: Ehrlich; assay: Induction of apoptosis in mouse EAC cells transplanted in Albino mouse assessed as increase in p53 level at 10 mg/kg, po QD for 2 weeks […] relative to control; assay type: functional, organism-based; design: dose 10 mg/kg
[3] = system: Ehrlich; assay: Antitumor activity against mouse EAC cells transplanted in Albino mouse assessed as increase in number of dead cells at 10 mg/kg, po QD for 2 weeks using trypan blue staining by Neubauer hemocytometry relative to control; assay type: functional, organism-based; design: dose 10 mg/kg
Summary of the method: (§1)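 Female albino mice each received 0.2 ml EAC ascites intraperitoneally (stock aliquot diluted 1:50 in saline). Dosing was 10 mg/kg in 10% DMSO by gastric intubation, daily for 2 weeks from the day of inoculation, against a 10% DMSO vehicle group (12 mice per group). At the end, under ether, 0.2 ml saline was given ip and ascites aspirated 1 min later. Aliquot volume was measured. Live and dead cells were counted by trypan blue on a Neubauer haemocytometer. Mean ± SE, LSD.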

[4] = Antitumor activity against mouse EAC cells transplanted in Albino mouse assessed as increase in survival at 10 mg/kg, po QD for 2 weeks relative to control; assay type: functional, Ehrlich
Summary of the method: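 Female albino mice inoculated i.p. with 0.2 ml 1:50 saline-diluted EAC; oral gavage in 10% DMSO daily between 10 and 12 AM for 2 successive weeks from inoculation day; vehicle-treated controls (12 mice per group). Survival percent = survived/total animals × 100.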

[5] = Growth inhibition of mouse EAC cells at 25 ug/ml after 2 hrs using trypan blue staining by Neubauer hemocytometry; assay type: functional; conditions: Ehrlich, read-out: GI
Summary of the method: (§2)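 EAC cells at 2.5 × 10^5 cells/ml in PBS were exposed to three compound concentrations for 2 h at 37 °C in 5% CO2. An equal volume of trypan blue was then added. Stained (dead) and unstained cells were counted on a Neubauer haemocytometer, and percent dead cells was calculated per test.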

[6] = Antitumor activity against mouse EAC cells transplanted in Albino mouse assessed as increase in cell mortality rate at 10 mg/kg, po QD for 2 weeks using trypan blue staining by Neubauer hemocytometry relative to control; assay type: functional, Ehrlich
Summary of the method: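 Female albino mice given 0.2 ml EAC (1:50 dilution in saline of aliquot from stock mice) i.p.; dosed orally by gastric intubation in 10% DMSO daily for 2 weeks from day of inoculation, vehicle controls. At end, ascites collected after 0.2 ml saline i.p. under ether; alive/dead cells counted by trypan blue exclusion, percent dead per mouse; mean ± SE, LSD test.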

[7] = Growth inhibition of mouse EAC cells at 50 ug/ml after 2 hrs using trypan blue staining by Neubauer hemocytometry; assay type: functional; conditions: Ehrlich, read-out: GI; summary of the method: as §2
[8] = system: Ehrlich; assay: Antitumor activity against mouse EAC cells transplanted in Albino mouse assessed as decrease in total number of cells at 10 mg/kg, po QD for 2 weeks using trypan blue staining by Neubauer hemocytometry relative to control; assay type: functional, organism-based; design: dose 10 mg/kg; summary of the method: as §1
[9] = Toxicity in Albino mouse assessed as mortality after 48 hrs; assay type: organism-based; conditions: in vivo
[10] = system: Ehrlich; assay: Induction of apoptosis in mouse EAC cells transplanted in Albino mouse assessed as decrease in Bcl-2 level in cytoplasm of cells at 10 mg/kg, po QD for 2 weeks […] relative to control; assay type: functional, organism-based; design: dose 10 mg/kg
[11] = Antitumor activity against mouse EAC cells transplanted in Albino mouse assessed as decrease in EAC-aliquot volume at 10 mg/kg, po QD for 2 weeks relative to control (Rvb= 5.77+/-0.39 ml); assay type: functional, Ehrlich; summary of the method: as §1
[12] = Growth inhibition of mouse EAC cells at 100 ug/ml after 2 hrs using trypan blue staining by Neubauer hemocytometry; assay type: functional; conditions: Ehrlich, read-out: GI; summary of the method: as §2
[13] = system: Ehrlich; assay: Antitumor activity against mouse EAC cells transplanted in Albino mouse assessed as decrease in number of living cells at 10 mg/kg, po QD for 2 weeks using trypan blue staining by Neubauer hemocytometry relative to control; assay type: functional, organism-based; design: dose 10 mg/kg; summary of the method: as §1

c1nc2nnnn2c2c1CCCC2
Activity [1]: Dose-dependent effect
Activity [2]: Active
Activity [3]: Active
Activity [4]: 83.33%
inhibition of growth at 25 µg/mL [5]: 10%
Activity [6]: 8.24%
inhibition of growth at 50 µg/mL [7]: 25%
Activity [8]: Active
LD50 at 48 h [9]: 500 mg/kg
Activity [10]: Active
Activity [11]: 2.52 mL
inhibition of growth at 100 µg/mL [12]: 45%
Activity [13]: Active
